Measured values reported in ChEMBL document CHEMBL1144537, “Synthesis of a non-cationic, water-soluble perylenetetracarboxylic diimide and its interactions with G-quadruplex-forming DNA” (Bioorg Med Chem, 2007).
The source made the active and inactive calls. The rule behind the calls is not given here.

Legend:
[1] = species: Homo sapiens; assay: Induction of dimer formation in human nuclease hypersensitive region of c-MYC gene NHE-27 G-rich ssDNA
[2] = species: Homo sapiens; assay: Induction of dimer formation in human telomeric repeat 2HTR G-rich ssDNA
[3] = Binding affinity to human double stranded nuclease hypersensitive region of c-MYC gene NHE-27 by fluorescence quenching assay
Outline: (§1)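 Ligand held at fixed 34–168 nM in 10 mM Tris–HCl (pH 8.0) with 100 mM KCl and 1 mM EDTA, then titrated with G-rich strand, C-rich complement, or duplex made by mixing both. Each addition mixed 2 min at 25 °C. Excitation 450 nm; quenching at 545 nm read. Kd fitted by nonlinear least squares to non-interacting-site mass-action model; triplicate titrations, mean ± SD.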

[4] = Binding affinity to 32 base containing complementary human telomeric repeat C-rich ssDNA by fluorescence quenching assay; outline: as §1
[5] = species: Homo sapiens; assay: Induction of tetramer formation in human telomeric repeat 2HTR G-rich ssDNA
[6] = Binding affinity to human nuclease hypersensitive region of c-MYC gene NHE-27 by fluorescence quenching assay; outline: as §1
[7] = species: Homo sapiens; assay: Induction of tetramer formation in human nuclease hypersensitive region of c-MYC gene NHE-27 G-rich ssDNA
[8] = Binding affinity to double stranded human telomeric repeat by fluorescence quenching assay; outline: as §1
[9] = Binding affinity to 32 base containing human telomeric repeat G-rich ssDNA by fluorescence quenching assay; outline: as §1
[10] = Binding affinity to complementary nuclease hypersensitive region of c-MYC gene NHE-27 by fluorescence quenching assay; design: species or system Homo sapiens; outline: as §1

| SMILES | Activity [1] | Activity [2] | Kd [3] [µM] | Kd [4] [nM] | Activity [5] | Kd [6] [nM] | Activity [7] | Kd [8] [nM] | Kd [9] [nM] | Kd [10] [µM] |
| --- | --- | --- | --- | --- | --- | --- | --- | --- | --- | --- |
| O=C1c2ccc3c4ccc5c6c(ccc(c7ccc(c2c37)C(=O)N1CCN1CCCCC1)c64)C(=O)N(CCN1CCCCC1)C5=O | Active | Active | 0.0066 | 10 | Active | 5.5 | Active | 30 | 3.4 | – |
| COCCOCCOCC(COCCOCCOC)N1C(=O)c2ccc3c4ccc5c6c(ccc(c7ccc(c2c37)C1=O)c64)C(=O)N(C(COCCOCCOC)COCCOCCOC)C5=O | inactive | inactive | 14.8 | > 20000 | inactive | 980 | inactive | > 20000 | > 20000 | > 20 |
